Source: PubChem BioAssay
Activity calls are given as the source filed them.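 Rule for the calls: active = fluorescence slope after compound addition differing from the mean of all tested samples at 99.7% confidence, mostly higher but some lower; inactive = the rest.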

The compounds below were run against Muscarinic acetylcholine receptor M4 (Homo sapiens) (UniProt P08173) (assay: compounds altering M4/GIRK thallium flux, either direction, primary screen, M4 allosteric agonist project, cell-based, HEK293 M4/GIRK, BTC-AM (AID 625;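 note: thallium influx through GIRK channels coupled to M4 in HEK293 cells with BTC-AM dye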)). Conditions: at 10 µM, actives lie on both sides.
Muscarinic acetylcholine receptor M4 (Homo sapiens), sequence (P08173 whole entry, looked up): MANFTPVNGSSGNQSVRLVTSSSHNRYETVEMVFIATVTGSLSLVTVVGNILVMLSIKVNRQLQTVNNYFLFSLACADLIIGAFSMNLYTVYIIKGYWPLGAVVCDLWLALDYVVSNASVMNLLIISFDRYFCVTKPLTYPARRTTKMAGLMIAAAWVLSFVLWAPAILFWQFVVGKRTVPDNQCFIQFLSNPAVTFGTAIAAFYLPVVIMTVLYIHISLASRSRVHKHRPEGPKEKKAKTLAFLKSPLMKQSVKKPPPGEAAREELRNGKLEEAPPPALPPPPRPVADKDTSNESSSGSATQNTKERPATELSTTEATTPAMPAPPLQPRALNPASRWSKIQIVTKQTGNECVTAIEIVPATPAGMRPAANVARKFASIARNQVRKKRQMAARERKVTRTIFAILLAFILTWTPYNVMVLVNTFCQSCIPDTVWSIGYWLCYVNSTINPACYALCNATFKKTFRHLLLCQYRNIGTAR
Summary of the method: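 Assay system: HEK293 cells with M4 receptor and GIRK channels / Controls: carbachol and DMSO controls / Schedule: 1 h dye loading, 2 min kinetic read / Technique: kinetic fluorescence with BTC-AM dye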

Fluorescence slope, inactive:
CC(c1ccco1)N(C(=O)COc1ccc(Cl)cc1Cl)c1ccccn1 (stereo not given) 0.00469
O=S(=O)(c1ccc(OCC(O)CN2CCC(Cc3ccccc3)CC2)cc1)N1CCOCC1 (stereo not given) 0.00575
Cc1nc(SCC(=O)NCc2ccco2)c2c(C)c(C)sc2n1 0.00596
CC(C)(C)n1ncc2c(=O)n(CC(=O)NCc3ccco3)cnc21 0.00566
Cc1cccn2c(=O)c3cc(C#N)c(=NC(=O)c4cccnc4)n(CC4CCCO4)c3nc12 (stereo not given) 0.0039
CCOC(=O)CS(=O)(=O)c1nc(-c2ccccc2)cc(C(F)(F)F)n1 0.00498
CCOC(=O)c1ccc(NC2OC(=O)c3ccccc32)cc1 (stereo not given) 0.00703
CC(C)C(=O)Nc1cccc(NC(=O)c2cccnc2)c1 0.00325
Cc1ccc(C)n1NC(=O)c1ccco1 0.00521
CCCN1CCN(CCCNC(=O)Cn2nc(-c3ccc(Cl)cc3)ccc2=O)CC1 0.00614
Cc1cccc(-n2c(Cc3cc(=O)[nH]c(=O)[nH]3)nnc2SCC(=O)NCc2ccco2)c1 0.00455
COc1ccc(CN2C(=O)c3cccnc3C2Nc2cc(Cl)ccc2OC)cc1 (stereo not given) 0.00665
CS(=O)(=O)N(CC(=O)O)c1cccc(Cl)c1 0.00338
O=C(Nc1ccccc1C(=O)N1CCCCCC1)c1cccc(S(=O)(=O)N2CCOCC2)c1 0.00535
COC(=O)c1ccc(CSc2nc3c(cnn3-c3ccc(C)c(C)c3)c(=O)[nH]2)o1 0.0057
CCn1nnnc1SCC(=O)Nc1nnc(C(C)C)s1 0.0049
COCCNC(=O)CN(C)S(=O)(=O)c1ccc2c(c1)OCCO2 0.00472
Cc1nc(C)c(C(=O)OCC(=O)N2CCN(c3ccccc3)CC2)s1 0.00679
CCOC(=O)CNc1ccc2c(c1)OCO2 0.00399
Cc1ccc(S(=O)(=O)N(CC(=O)N2CCOCC2)CC(=O)N2CCOCC2)cc1 0.00519
Cc1cc(Cl)ccc1OCCCC(=O)N1CCOCC1 0.00464
CCC1(CC)NC(=O)NC1=O 0.00419
CC(=O)N1C(=O)C2(Nc3ccccc3N2)c2ccccc21 0.00603
CC1(C)OC(=O)C(=CNc2ccccc2)C(=O)O1 0.00548
C=CCn1c(C)cc(C(=O)CSc2nc3ccccc3c(=O)[nH]2)c1C 0.0056
CCOC(=O)N1CCN(C(=O)CCc2c(C)nc3c(c(C)nn3-c3ccc(C)c(C)c3)c2C)CC1 0.00541
CSc1ccccc1NC(=O)CN(Cc1ccccc1)S(C)(=O)=O 0.00609
CCOC(=O)c1[nH]c(C)c(C(=O)Nc2ccc(C)c(Cl)c2)c1C 0.00769
CC(=O)NC1=NC(=O)/C(=C/N2CCCCC2)S1 0.00493
COc1ccccc1C1C(C(C)=O)=C(O)C(=O)N1CCc1ccccc1 (stereo not given) 0.00483
CCCn1c2c(c(O)c(C(=O)Nc3ccc(C)cn3)c1=O)CCCC2 0.00777
O=c1oc2ccccc2n1CCc1ccccc1 0.00443
Cc1ccc(-n2nc(-c3cccs3)cc2C(=O)NCC2CCCO2)c(C)c1 (stereo not given) 0.00713
CC1(C)CC(=O)c2c(O)cc(O)cc2O1 0.00586
CCOC(=O)C1C(=O)OC(C)(C)C1C(C)C(=O)c1ccc(OC)cc1 (stereo not given) 0.00448
N#CCSc1nc(-c2ccccc2)cs1 0.0051
CCCOc1ccc([C@@H]2C3CN(C(=O)OCC)CC=C3C(C#N)=C(N)C2(C#N)C#N)cc1OC (stereo not given in full) 0.00528
O=C(CSc1nc(C2CCCCC2)n(-c2ccccc2)n1)NCCN1C(=O)CSC1=O 0.00728
CC(=O)OCC(=O)c1ccc2ccn(C(C)=O)c2c1 0.00624
CS(=O)(=O)Nc1ccc(C(=O)NCCc2ccccc2)cc1 0.00454
